# Measurements: ChEMBL document CHEMBL1138289, “Synthesis and biological evaluation of fluorescent leishmanicidal analogues of hexadecylphosphocholine (miltefosine) as probes of antiparasite mechanisms” (J Med Chem, 2007)
# Tested on: Leishmania donovani
# Experiment: Drug level per mg of protein in miltefosine-sensitive Leishmania donovani promastigotes at 15 uM after 2 hrs
# Format: ADME, organism-based
# Details: in vivo
# How it was run: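 Late-exponential L. donovani promastigotes (MHOM/ET/67/L82) washed twice in Hanks+Glc, resuspended at 1.5 × 10^7 parasites mL-1 in the same medium with the analogue, incubated 2 h at 26 °C to reach steady intracellular accumulation. Analogue extracted and quantified by HPLC against calibration plots; expressed per mg protein.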
row,Compound,Drug uptake
1,C[N+](C)(C)CCOP(=O)([O-])OCCCCCC#C/C=C/C=C/C=C/c1ccccc1,7.6 nmol/mg

# Tested on: Leishmania donovani
# Experiment: Antileishmanial activity against miltefosine-sensitive Leishmania donovani MHOM/ET/67/L82 promastigotes by MTT assay
# Format: functional
# Details: read-out: LD50 (the source's name)
# How it was run: (§1)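 Promastigotes from late exponential phase, washed twice, seeded at 2 × 10^6 parasites mL-1 in RPMI with 10% heat-inactivated FCS and 2 mM glutamine, exposed to compound 72 h at 26 °C. Washed in Hanks+Glc, MTT 0.5 mg mL-1 for 2 h at 26 °C, formazan dissolved in 10% SDS overnight at 37 °C, A595. Triplicates, two or more experiments; LD50 with SE.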
row,Compound,LC50
1,CCCCCCCCCCCCCCCCOP(=O)([O-])OCC[N+](C)(C)C [MILTEFOSINE],12.5 µM
2,C[N+](C)(C)CCOP(=O)([O-])OCCCCC/C=C/C=C/C=C/C=C/c1ccccc1,28.6 µM
3,C[N+](C)(C)CCOP(=O)([O-])OCCCCCC#C/C=C/C=C/C=C/c1ccccc1,29.6 µM
4,OCCCCCC#C/C=C/C=C/C=C/c1ccccc1,> 150 µM
5,COC(COCCCCCCC/C=C/C=C/C=C/C=C/c1ccccc1)COP(=O)([O-])OCC[N+](C)(C)C (racemic),9 µM

# Tested on: Leishmania donovani
# Experiment: Antileishmanial activity against miltefosine-resistant Leishmania donovani MHOM/ET/67/L82R40 promastigotes by MTT assay
# Format: functional
# Details: read-out: LD50 (the source's name)
# How it was run: as §1
row,Compound,LC50
1,CCCCCCCCCCCCCCCCOP(=O)([O-])OCC[N+](C)(C)C [MILTEFOSINE],> 60 µM
2,C[N+](C)(C)CCOP(=O)([O-])OCCCCC/C=C/C=C/C=C/C=C/c1ccccc1,> 60 µM
3,C[N+](C)(C)CCOP(=O)([O-])OCCCCCC#C/C=C/C=C/C=C/c1ccccc1,> 60 µM
4,OCCCCCC#C/C=C/C=C/C=C/c1ccccc1,> 150 µM
5,COC(COCCCCCCC/C=C/C=C/C=C/C=C/c1ccccc1)COP(=O)([O-])OCC[N+](C)(C)C (racemic),> 60 µM

# Tested on: Leishmania pifanoi
# Experiment: Antileishmanial activity against miltefosine-sensitive Leishmania pifanoi MHOM/VE/60/Ltrod amastigotes by MTT assay
# Format: functional
# Details: read-out: LD50 (the source's name)
# How it was run: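 Axenic amastigotes from late exponential phase, washed twice, seeded at 2 × 10^6 parasites mL-1 in growth medium with compound for 120 h at 32 °C. Then washed in Hanks+Glc, given 0.5 mg mL-1 MTT for 2 h at 32 °C, SDS 10% overnight at 37 °C, absorbance 595 nm. Triplicates, repeated at least twice; LD50 (50% proliferation inhibition) with SE.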
row,Compound,LC50
1,CCCCCCCCCCCCCCCCOP(=O)([O-])OCC[N+](C)(C)C [MILTEFOSINE],26.3 µM
2,C[N+](C)(C)CCOP(=O)([O-])OCCCCC/C=C/C=C/C=C/C=C/c1ccccc1,26 µM
3,C[N+](C)(C)CCOP(=O)([O-])OCCCCCC#C/C=C/C=C/C=C/c1ccccc1,26.5 µM
4,OCCCCCC#C/C=C/C=C/C=C/c1ccccc1,> 150 µM
5,COC(COCCCCCCC/C=C/C=C/C=C/C=C/c1ccccc1)COP(=O)([O-])OCC[N+](C)(C)C (racemic),22.5 µM

# Tested on: Leishmania donovani
# Experiment: Intracellular drug concentration in miltefosine-sensitive Leishmania donovani promastigotes at 7.5 uM after 2 hrs
# Details: in vivo
row,Compound,Intracellular concentration
1,C[N+](C)(C)CCOP(=O)([O-])OCCCCCC#C/C=C/C=C/C=C/c1ccccc1,0.7 mM
